Measured values taken from article PMC5033602 (Investigative Ophthalmology & Visual Science, 2016).
Entries after “also recorded” stand apart in the source; their conditions may differ.

Experiments:
primary pig RPE cells [1] = test: Cell viability; assay type: cell-based
Summary of the method: (§1)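 Primary pig RPE cultures plated at 2 × 10⁴ cells/well (96-well) and grown to confluence (72 h), then exposed to H₂O₂ with TNF-α (10 ng/mL) and test peptide for the indicated time. Live cells were measured as intracellular ATP luminescence (CellTiter-Glo) and dead cells as dead-cell protease luminescence (CytoTox-Glo), with lysis reagent added for total-cell signal. Relative cell numbers are from duplicate wells.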

ARPE-19 cells [2] = test: Cell death; assay type: cell-based, human
Summary of the method: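 ARPE-19 cells (passages 27–40) grown in DMEM/F-12 with 10% FBS at 37°C, 5% CO₂, plated at 2 × 10⁴ cells/well (96-well) and cultured to confluency (72 h). Serum-starved 8 h in 0.5% serum, then exposed 16 h to H₂O₂ (600 μM for scrambled-control comparison) plus TNF-α (10 ng/mL) with test peptides. Dead-cell protease activity read by CytoTox-Glo; duplicate wells ± SD.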

ARPE-19 cells [3] = test: Pyknotic nuclei counting; assay type: cell-based, human; settings: 600 μM H2O2, 16 hours, Hoechst stain
Summary of the method: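 ARPE-19 cells were serum-starved, then treated with 600 μM H₂O₂ and test peptide together for 16 h. Cells were fixed in methanol (15 min, RT) and stained with 5 μM Hoechst in PBS (15 min, RT). Five random fields per well were imaged, and pyknotic nuclei were counted as a percentage of total cells.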

human recombinant 5-LOX = test: Peptide-affinity chromatography, human recombinant 5-LOX; assay type: binding; settings: 0.1 M sodium phosphate, 0.1% NP-40, Western blot
Summary of the method: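 Human recombinant 5-LOX (300 ng) was incubated with P1-peptide agarose (0.4 nmol) in 0.1 M sodium phosphate and 0.1% NP-40 containing 25–250 mM NaCl, with gentle rotation at 4°C (1.5 h per general method). Agarose without peptide at 50 mM NaCl served as control resin. After extensive washes, bound protein was eluted in SDS-PAGE sample buffer and detected by anti-5-LOX Western blot (1:10,000) with chemiluminescence on film.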

PEDF = settings: peptides from Leu159-Met325 of PEDF-R; cited from earlier work
[4] = test system: LTB4 (5-LOX activity) in primary pig RPE cells; test: Leukotriene B4 ELISA, primary pig RPE medium; assay type: cell-based; settings: 125 μM or 250 μM H2O2/TNF-α
Summary of the method: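 Primary pig RPE cultures received H₂O₂ with TNF-α and test peptide. Medium was collected per well, spun briefly at low speed, and 50 μL was assayed by competitive LTB₄ enzyme immunoassay. Concentration came from an LTB₄ standard curve and was normalized to cell number per well. Duplicate wells per condition, each well measured in triplicate; experiment run twice.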

ARPE-19 cells [5] = test: Cell viability; assay type: cell-based, human
Summary of the method: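 ARPE-19 cells (passages 27–40; DMEM/F-12, 10% FBS, 37°C, 5% CO₂) were plated at 2 × 10⁴ cells/well and grown to confluence (72 h). After 8 h starvation in 0.5% serum, cells received increasing H₂O₂ plus TNF-α (10 ng/mL), with or without test peptide, for 16 h. Relative live-cell numbers came from intracellular ATP luminescence; each point is the mean of duplicate wells.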

[6] = test system: LTB4 (5-LOX activity) in ARPE-19 cells; test: Leukotriene B4 ELISA, ARPE-19 medium; assay type: cell-based, human
primary pig RPE cells [7] = test: Cell death; assay type: cell-based; settings: for Cell death under oxidative stress: pig RPE
Summary of the method: as §1

P1: L4-derived peptide containing residues Thr^210-Leu^249 of human PEDF-R (TSIQFNLRNLYRLSKALFPPEPLVLREMCKQGYRDGLRFL; UniProt Q96AD5 210-249, looked up, fragment)
Cell viability under oxidative stress (primary pig RPE cells [1]; 125 μM H2O2): increased pig RPE cell viability | Cell numbers (viability) under oxidative stress (primary pig RPE cells [1]; 250 μM H2O2): did not increase the cell numbers | Number of dead cells under oxidative stress (ARPE-19 cells [2]; H2O2 (600 μM for SCR comparison), dead cell protease activity): decreased cell death of RPE cells undergoing oxidative stress; also recorded: decreased the number of dead cells under oxidative stress in a concentration-dependent fashion | Protection from oxidative stress-induced cell death (summary) (ARPE-19 cells [2]; H2O2/TNF-α): protected ARPE-19 and pig primary RPE cells from oxidative stress–induced cell death in a specific and concentration-dependent fashion | Pyknotic nuclei level (ARPE-19 cells [3]): resulted in a decrease of pyknotic nuclei level | Binding of 5-LOX to P1 at 250 mM NaCl (human recombinant 5-LOX; 250 mM NaCl): completely abolished | Binding of 5-LOX to P1 with increasing ionic strength (human recombinant 5-LOX; 25-250 mM NaCl): with increasing ionic strength the binding decreased | PEDF-binding affinity (PEDF): retain the PEDF-binding affinity of PEDF-R | LTB4 level under oxidative stress [4]: decreased LTB4 levels in primary pig RPE cells treated at 125 μM or 250 μM H2O2/TNF-α in a concentration-dependent fashion | Protective effect against H2O2 (ARPE-19 cells [5]; 600 μM H2O2 plus TNF-α (10 ng/mL), preliminary, data not shown): had protective effects against 600 μM H2O2 | Cell viability under oxidative stress (ARPE-19 cells [5]; H2O2/TNF-α, ATP live cell biomarker, duplicate wells): promoted cell viability; also recorded: increased the ARPE-19 cell viability | LTB4 level under oxidative stress ([6]; 600 μM H2O2/TNF-α, 20 nM P1): decreased LTB4 to basal levels | LTB4 level under oxidative stress ([6]; 750 μM H2O2/TNF-α): only partially diminished LTB4 | Cell death under oxidative stress (primary pig RPE cells [7]; 125 μM H2O2): decreased death at 125 μM H2O2 | Cell death under oxidative stress (primary pig RPE cells [7]; 250 μM H2O2): decreased cell death at 250 μM H2O2 | Protection from oxidative stress-induced cell death (summary) (primary pig RPE cells [7]; pig primary RPE, H2O2/TNF-α): protected ARPE-19 and pig primary RPE cells from oxidative stress–induced cell death in a specific and concentration-dependent fashion
